Screens as filed in PubChem.
Many of the other results were omitted from the sample, so hits are more common in it than they were.
Insulin prom act: TRM-6 insulin promoter activation | TRM-6 cells, insulin promoter eGFP reporter, imaging; plate-scaled: unstimulated 0, stimulated control 100 | activation, % at 2 µM | hit rate 0.81% among 130,000 | AID 1296;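 active = activation at 2 µM above a set limit, confirmed on inspection of the cell images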;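 also: share of cells whose green reporter signal exceeds an intensity cutoff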
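System: human fetal islet-derived TRM-6 cells with tamoxifen-inducible insulin promoter–eGFP reporter; input: seeding density of 1,000 cells per well; buffer or medium: Low-glucose (5.5 mM) medium with tamoxifen; incubation: compound exposure 48 h, 37 °C; measured by: high-content imaging of fixed cells with Hoechst nuclear stain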
Starred values were filed as active, the others as inactive.

SMILES	Insulin prom act
O=C(COc1ccc([N+](=O)[O-])cc1)Nc1ccncc1	-6
COCCNC(=O)CN(c1ccc(OC)c(OC)c1)S(=O)(=O)c1ccc(C)cc1	3
CC(C)CC1(C(=O)NCCc2c[nH]c3ccccc23)C=CCN1C(=O)c1ccccc1 (stereo unspecified)	-5
CCc1nnc(NS(=O)(=O)c2ccc(NC(=O)/C=C/c3ccc(F)cc3)cc2)s1	275*
Cc1ccc(C(=O)c2c(NC(=O)c3ccccc3C)sc(C)c2C)cc1	8
COc1ccccc1N1CCN(CC(=O)Nc2ccc(Cl)c(C(F)(F)F)c2)CC1	9
CC1=C(C(=O)Nc2ccc(F)cc2)C(c2ccc(C)o2)C2=C(CC(C)(C)CC2=O)N1 (stereo unspecified)	296
Cc1ccc(-n2ncc(-c3nnc(SCC(=O)NC4CCCC4)o3)c2N)cc1C	-9
Cc1occc1-c1nnc(SCC(=O)NCC2CCCO2)n1C (stereo unspecified)	8
Cc1cc(C2C(C#N)=C(N)SC(N)=C2C#N)c(C)s1	185
COc1ccc(NC(=O)CN(c2cccc(C(F)(F)F)c2)S(C)(=O)=O)cc1OC	7
O=C(Nc1nccs1)c1cccc(S(=O)(=O)N2CCCCC2)c1	182
CN=C(C)c1c(O)c2ccccc2oc1=O	3
O=C(Cn1nc(C(F)(F)F)c2c1CCC2)NC1CCCCC1	-8
COC(=O)c1ccc(NS(=O)(=O)c2ccc(SC)cc2)cc1	730*
COc1cccc(-c2nnc(SCC(N)=O)n2-c2ccc(Cl)cc2)c1	0
CC(=O)Nc1ccc(S(=O)(=O)Nc2nccc(/C=C/c3ccc(Cl)cc3)n2)cc1	-61
COc1ccc(Br)cc1CNC(=O)C1CCCN(S(C)(=O)=O)C1 (stereo unspecified)	1
CCCNc1cc(C)c(C#N)c2nc3ccccc3n12	381
Cc1cccc2cc3c(N)c(C(=O)N4CCc5ccccc54)sc3nc12	233*
Cc1cc(NC(=O)c2ccc3c(c2)OCO3)no1	-85
CC(C)(C)C(=O)NC(=S)NNC(=O)C(c1ccccc1)c1ccccc1	0
Cn1c(=O)[nH]c(=O)c2c1nc(N1CCCCC1)n2CC(O)CN1CCCCC1 (stereo unspecified)	0
COc1ccc(-n2c(SCCC(=O)O)nnc2-c2ccncc2)cc1	-81
O=C(Nc1nccs1)c1cccc(NC(=O)c2ccco2)c1	-93
SMILES	Insulin prom act
Cc1ccc(NCC(O)C(O)C(O)CO)cc1C (stereo unspecified)	427*
COc1cccc(/C=C2\C(=O)C(=O)c3ccccc32)c1	178*
Cc1cccc(OCC(O)CNC(=O)c2ccccc2C(=O)O)c1 (stereo unspecified)	-7
Cc1ccc(-n2c(-c3cccc(C)c3)n[nH]c2=S)cc1	-7
Cc1ccc(C(=O)NCCc2nnc3ccc(SCC(=O)Nc4ccccc4C)nn23)cc1	3
CCc1cc2c(-n3nc(C)cc3C)ncnc2s1	343
N#CCCn1cc(C(=O)Nc2ccccc2Br)c(-c2cccs2)n1	457*
O=C(Nn1cnnc1)c1cc2c(s1)CCCCC2	-77
Cc1nnc2c(Oc3ccccc3)nc3ccccc3n12	131*
Cc1sc2nc(C3CCCCC3)nc(SCC(=O)N3CC(=O)Nc4ccccc43)c2c1C	8
CCCc1nc2sc3c(SCC(=O)NCc4ccco4)ncnc3c2c2c1CCC2	4
CC(C)C(NC(=O)c1cccs1)C(=O)NC1=NCCS1 (stereo unspecified)	-100
CN(C)S(=O)(=O)c1ccc(N2CCCC2)c(C(=O)Nc2nc(-c3ccc(F)c(F)c3)cs2)c1	414*
CCCCC(C(=O)NC1CCCC1)N(Cc1ccco1)C(=O)Cn1nnc(-c2ccc(F)cc2)n1 (stereo unspecified)	0
COc1ccsc1C(=O)N1CCN(Cc2ccc3c(c2)OCO3)CC1	3
CC(C)(C)c1ccc(-c2n[nH]c(=S)n2CCCN2CCOCC2)cc1	5
NC(=O)C(c1ccccc1)C1CCCC1 (stereo unspecified)	106
Clc1ccc2c(c1)C(N1CCNCC1)Cc1ccccc1S2 (stereo unspecified)	507*
CCCCN1C(=O)C2C(C(=O)Nc3cccc(OC)c3)C3C=CC2(O3)C1C(=O)NC1CCCCC1C (stereo unspecified)	126
C=CCn1c(COc2cccc3ccc(C)nc23)nnc1SCC(=O)O	450*
N=c1ccn(Cc2ccc(Cl)c(Cl)c2)cc1	7
COc1cc(/C=N/NC(=O)c2cccc([N+](=O)[O-])c2)ccc1OCc1ccccc1	45
Cc1cccc(OCc2nnc(NC(=O)c3cccs3)s2)c1	6
Cc1csc(NC(=O)CSc2ccc3nnc(-c4ccncc4)n3n2)n1	0
CCOC(=O)c1cc(-c2ccccc2)n(CC(=O)NC(C)(C)C)c1C	130
SMILES	Insulin prom act
Cc1cc(C)n(C(=O)COc2ccc([N+](=O)[O-])cc2)n1	2
O=C(Nc1cccc(-c2nc3cccnc3s2)c1)c1ccco1	481*
CC(C)CCN1CCNC(=O)C1CC(=O)Nc1ccc(F)cc1 (stereo unspecified)	186*
CNc1nc(C(=O)O)nc(N2CCOCC2)n1	272
C=CCn1c(SCC(=O)Nc2cccc3ccccc23)nc(O)c(CC)c1=O	-8
CCn1ncc(C2=NOC(C(=O)Nc3ccc4c(c3)OCO4)C2)c1C (stereo unspecified)	-7
CC(NC(c1ccccc1)c1ccccc1)C(=O)N1CCCc2ccccc21 (stereo unspecified)	2
O=C(O)C1CC=CCC1C(=O)Nc1cccc(C(=O)N2CCCCC2)c1 (stereo unspecified)	388
CC(C)(C)C(=O)NC(=S)Nc1cc(C(=O)O)ccc1Cl	-9
